The list is not random: actives were taken first. Their share in the collection is about 1.9%.
Runt-CBFb FRET = Runt domain-CBFb interaction inhibition; Q01196+Q13951; Cerulean-Runt/Venus-CBFb FRET ratio 530/480, 1 h; inhibition, % at 20 µM; actives 0.46% (n = 220,000); AID 1496;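 active means inhibition over about 50% at 20 µM in the single-dose screen, limit read from the data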;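 further: 0% = DMSO wells and 100% = excess unlabeled CBFb competitor control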
Target sequence (Q01196 whole entry, looked up, the tested form may be a part): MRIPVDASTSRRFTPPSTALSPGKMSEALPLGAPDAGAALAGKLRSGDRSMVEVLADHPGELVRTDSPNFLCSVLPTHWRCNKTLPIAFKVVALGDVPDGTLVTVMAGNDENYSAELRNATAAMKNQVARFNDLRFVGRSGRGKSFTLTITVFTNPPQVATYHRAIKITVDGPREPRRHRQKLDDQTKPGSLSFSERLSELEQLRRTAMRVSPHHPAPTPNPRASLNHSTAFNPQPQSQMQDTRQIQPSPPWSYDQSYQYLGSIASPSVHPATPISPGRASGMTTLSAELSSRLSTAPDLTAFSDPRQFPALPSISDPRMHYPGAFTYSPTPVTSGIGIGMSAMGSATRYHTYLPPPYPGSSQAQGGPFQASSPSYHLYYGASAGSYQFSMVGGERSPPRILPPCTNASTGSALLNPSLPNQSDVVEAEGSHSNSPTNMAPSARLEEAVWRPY
Target sequence (Q13951 whole entry, looked up, the tested form may be a part): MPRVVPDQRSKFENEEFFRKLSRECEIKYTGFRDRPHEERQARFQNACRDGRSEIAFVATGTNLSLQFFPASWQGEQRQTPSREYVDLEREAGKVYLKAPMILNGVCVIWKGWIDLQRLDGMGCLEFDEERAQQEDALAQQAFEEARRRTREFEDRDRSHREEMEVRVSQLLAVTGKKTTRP
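Reagent – Venus-CBFb binding partner, 100 nM · Assay system – Cerulean-tagged RUNX1 Runt domain (FRET donor) fusion protein · Input – 100 nM per protein · Incubation – two 1 h room-temperature incubations shielded from light · Measured by – FRET fluorescence · Medium – Tris buffer pH 7.5 with salts and BSA · Benchmarks – unlabeled CBFb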
Runt-SMMHC FRET = Runt domain-CBFb-SMMHC interaction inhibition; Q01196+Q13951; Cerulean-Runt/Venus-CBFb-SMMHC FRET ratio 530/480, 1 h; inhibition, % at 20 µM; actives 0.74% (n = 220,000);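 active means mean inhibition across duplicate retests at 20 µM reaching about 50%, limit read from the data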;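 further: 0% = DMSO wells and 100% = wells with excess untagged CBFb-SMMHC; inhibitors lower the FRET ratio by blocking Runt binding to CBFb-SMMHC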
RanGTP-Imp inh = disruptors of Ran-importin-beta complex formation – biochemical, FRET, CFP-Ran, YFP-importin-beta, homogeneous, primary screen | cell-free CFP-Ran/YFP-importin-beta FRET ratio | inhibition, % (test concentration not listed) | actives 1.1% (n = 300,000) | AID 2216;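 active means more than half of the replicate wells show a fall in the fluorescence ratio signal beyond about 16%, limit read from the data, passing the limit was not always enough; inconclusive means exactly half of the replicate wells pass the set limit; inactive means fewer than half of replicates pass the limit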;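 further: 0% = DMSO wells and 100% = Ran loaded with GDP instead of GTP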
Hck-Nef inh = inhibitors of human Hck kinase activated by Nef. inhibition, % at 20 µM. actives 0.68% (n = 220,000). Recombinant Hck-YEEI plus Nef, Z-Lyte FRET kinase assay. P08631. AID 463187;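 active means Hck-Nef kinase inhibition above about 50%, limit read from the data; inactive means inhibition below that limit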;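 further: 0% = DMSO with Hck plus Nef and 100% = Hck alone without Nef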
TbHK1 inh = T. brucei hexokinase 1 inhibition | recombinant TbHK1, G6PDH-coupled NADH A340 | inhibition, % at 10 µM | actives 0.11% (n = 220,000);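 active means inhibition of 50% or more in the single-dose primary screen; inactive means inhibition below 50%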
Runt-CBFb TRFRET = Runt-CBFb binding inhibition; shares compounds with Runt-CBFb FRET; TR-FRET RUNX1 Runt domain-CBFb binding; inhibition, % at 20 µM; actives 20% (n = 480); in the data active means inhibition above about 40%
Active calls of the source: *.

For COc1ccccc1NC(=O)c1cc2cc(Br)ccc2cc1O the results were Runt-CBFb FRET -29, Runt-SMMHC FRET -97, RanGTP-Imp inh 0, Hck-Nef inh -4 and TbHK1 inh 11.
For Cc1ccc(C(=O)/C=C/C(=O)c2ccc(C)cc2)cc1 the results were Runt-CBFb FRET 54*, Runt-SMMHC FRET 50, RanGTP-Imp inh 3, Hck-Nef inh 35, TbHK1 inh 2 and Runt-CBFb TRFRET 19.
Screening Cc1ccc(Cn2cnc3ccccc32)cc1 returned Runt-CBFb FRET 54*, Runt-SMMHC FRET -2, RanGTP-Imp inh 0, Hck-Nef inh -2, TbHK1 inh -3 and Runt-CBFb TRFRET -13.
O=c1[nH]c2ccccc2c(O)c1O was read as Runt-CBFb FRET 59*, Runt-SMMHC FRET 57*, RanGTP-Imp inh 1, Hck-Nef inh -38, TbHK1 inh 38 and Runt-CBFb TRFRET 39.
O=C(O)CSc1c2c(nc3cc(C(=O)N4CCOCC4)ccc13)CCCC2 was read as Runt-CBFb FRET 59*, Runt-SMMHC FRET 102*, RanGTP-Imp inh 31*, Hck-Nef inh 0, TbHK1 inh -18 and Runt-CBFb TRFRET 31.
For Cc1cccc(C)c1NC(=O)CSc1nc(C2CC2)nc2ccccc12 the results were RanGTP-Imp inh 0.
Screening CCCn1nc(NC(=O)c2cccs2)c2cc3cccc(C)c3nc21 returned Runt-CBFb FRET 64*, Runt-SMMHC FRET 85*, RanGTP-Imp inh 95*, Hck-Nef inh 32, TbHK1 inh 3 and Runt-CBFb TRFRET 27.
For S=C1Cc2ccccc2N1 the results were Runt-CBFb FRET 51*, Runt-SMMHC FRET 10, RanGTP-Imp inh 0, Hck-Nef inh -17, TbHK1 inh -6 and Runt-CBFb TRFRET 4.
CCOC(=O)c1cnc2ccc(Cl)cc2c1NCCN(C)C was read as Runt-CBFb FRET 64*, Runt-SMMHC FRET 46, RanGTP-Imp inh inconclusive, Hck-Nef inh 10, TbHK1 inh -9 and Runt-CBFb TRFRET 2.
Screening NC(=S)N/N=C/c1ccc(-c2cc(Cl)cc(Cl)c2)o1 returned Runt-CBFb FRET 52*, Runt-SMMHC FRET 12, RanGTP-Imp inh 1, Hck-Nef inh 6, TbHK1 inh -23 and Runt-CBFb TRFRET 17.
O=C(COC(=O)c1cccc(NS(=O)(=O)/C=C/c2ccccc2)c1)Nc1ccccc1OC(F)F was read as Runt-CBFb FRET 0, Runt-SMMHC FRET 7, RanGTP-Imp inh 2, Hck-Nef inh 4 and TbHK1 inh 17.
For COCCOC(=O)C1=C(C)NC2=C(C(=O)CC(C)(C)C2)C1c1cccnc1 (centres undefined) the results were Runt-CBFb FRET 50*, Runt-SMMHC FRET 109*, RanGTP-Imp inh 11, Hck-Nef inh 23, TbHK1 inh -6 and Runt-CBFb TRFRET 19.
NS(=O)(=O)c1ccc(NC(=S)N2CCN(c3cccc(Cl)c3)CC2)cc1 was read as Runt-CBFb FRET 52*, Runt-SMMHC FRET 36, RanGTP-Imp inh -1, Hck-Nef inh 1, TbHK1 inh -2 and Runt-CBFb TRFRET 58*.
For O=C(c1ccc2ccccc2c1)C1CCCN(S(=O)(=O)c2cccnc2)C1 (centres undefined) the results were Runt-CBFb FRET -1, Runt-SMMHC FRET -2, RanGTP-Imp inh 3, Hck-Nef inh 13 and TbHK1 inh -2.
For COc1ccc(OC)c(S(=O)(=O)N(C(C)=O)c2ccc3oc(=O)sc3c2)c1 the results were Runt-CBFb FRET 67*, RanGTP-Imp inh -1, Hck-Nef inh 19, TbHK1 inh 1 and Runt-CBFb TRFRET 12.
`O=c1[nH]c2ccccc2c(O)c1-[n+]1ccccc1` gave Runt-CBFb FRET 20, Runt-SMMHC FRET 3, RanGTP-Imp inh -1, Hck-Nef inh 15 and TbHK1 inh -8.
For CC(C)C(=O)N(c1ccc2oc(=O)sc2c1)S(=O)(=O)c1ccccc1 the results were Runt-CBFb FRET 58*, Runt-SMMHC FRET 63*, RanGTP-Imp inh 2, Hck-Nef inh -2, TbHK1 inh -2 and Runt-CBFb TRFRET 19.
O=C(Nc1ccccc1N1CCOCC1)c1cc(Br)c(Br)s1 was read as Runt-CBFb FRET 0, Runt-SMMHC FRET 0, RanGTP-Imp inh 2, Hck-Nef inh 1 and TbHK1 inh -2.
For CCS(=O)(=O)c1ncc(CO)n1CCc1ccccc1 the results were RanGTP-Imp inh -3.
O=C1CCNc2ccc(-c3ccccc3)cc21 was read as Runt-CBFb FRET 60*, Runt-SMMHC FRET -146, RanGTP-Imp inh -9, Hck-Nef inh -23, TbHK1 inh -4 and Runt-CBFb TRFRET 42*.
Screening O=C1/C(=C\c2ccccn2)SC(=S)N1c1ccc(S(=O)(=O)Nc2nccs2)cc1 returned Runt-CBFb FRET 18, Runt-SMMHC FRET -4, RanGTP-Imp inh 11, Hck-Nef inh 28 and TbHK1 inh -9.
Screening CCC12OC(=N)C(C#N)(C1C)C(C#N)(C#N)C(c1ccccc1)O2 (centres undefined) returned Runt-CBFb FRET 58*, Runt-SMMHC FRET 88*, RanGTP-Imp inh 21*, Hck-Nef inh 2, TbHK1 inh -8 and Runt-CBFb TRFRET 41*.
CC(=O)N(c1ccc2oc(=O)sc2c1)S(=O)(=O)c1ccccc1 was read as Runt-CBFb FRET 60*, Runt-SMMHC FRET 38, RanGTP-Imp inh 0, Hck-Nef inh 8, TbHK1 inh 3 and Runt-CBFb TRFRET 17.
S=c1nccc(-c2ccc(Cl)cc2)[nH]1 was read as Runt-CBFb FRET 56*, Runt-SMMHC FRET 12, RanGTP-Imp inh -2, Hck-Nef inh -49, TbHK1 inh -6 and Runt-CBFb TRFRET 41*.
Screening O=C(NCCCN1CCOCC1)c1sc2cc([N+](=O)[O-])ccc2c1Cl returned Runt-CBFb FRET 50*, Runt-SMMHC FRET 39, RanGTP-Imp inh 3, Hck-Nef inh -84, TbHK1 inh -6 and Runt-CBFb TRFRET -2.
Screening NNC(=O)C=C1CCN(c2ncc(C(F)(F)F)cc2Cl)CC1 returned Runt-CBFb FRET 2, Runt-SMMHC FRET 1, RanGTP-Imp inh -1, Hck-Nef inh 0 and TbHK1 inh 2.

Screening data: PubChem BioAssay, several laboratories
